Source: ChEMBL document CHEMBL4433221, “Novel Sustainable-by-Design HDAC Inhibitors for the Treatment of Alzheimer's Disease” (ACS Med Chem Lett, 2019)
One block for each molecule: values may come before it. Activity calls are given as the source filed them. The rule behind the calls is not given here.

Tests used:
[1] = Permeability of the compound at pH 7.4 PBS buffer at 100 uM measured upto 6 hrs by PAMPA-BBB assay
[2] = Neurotoxicity against rat CGN cells assessed as cell viability at 25 uM incubated for 24 hrs by MTT assay; format: toxicity, cell-based; settings: read-out: Activity
Summary of the method: (§1)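 Primary rat cerebellar granule neuron cultures were exposed for 24 h to 5, 25 or 50 μM. Viability was measured by MTT and expressed as percentage of untreated controls, as mean ± SE of at least three experiments, each run in triplicate.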

Rattus norvegicus = species on record: Rattus norvegicus; experiment: Neuroprotective activity against low serum/K+ deprivation-induced toxicity in rat CGN cells assessed as increase in cell viability at 5 to 25 uM pre-treated for 6 hrs followed by 24 hrs co-treatment with serum/K+ starvation and measured after 24 hrs by MTT assay; format: functional, cell-based
Summary of the method: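 Primary rat cerebellar granule neurons were pretreated for 6 h, then cotreated for 24 h under low-serum and K+ deprivation to induce death. Viability was compared with control and deprivation-only conditions, with tacrine as reference compound.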

[3] = Neurotoxicity against rat CGN cells assessed as cell viability at 50 uM incubated for 24 hrs by MTT assay; format: toxicity, cell-based; settings: read-out: Activity; summary of the method: as §1
N9 [4] = experiment: Immunomodulatory activity in mouse N9 cells assessed as reduction in LPS-induced iNOS expression at 5 to 25 uM incubated for 24 hrs by Western blot analysis; format: functional, cell-based
Summary of the method: (§2)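 N9 mouse microglial cells stimulated with LPS (100 ng/mL) and treated at 5 and 25 μM. iNOS and MRC1 levels were read by Western blot with GAPDH as loading control. Densitometry is expressed as percentage of LPS-only cells, as mean ± SE of three independent experiments.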

N9 [5] = experiment: Immunomodulatory activity in mouse N9 cells assessed as increase in LPS-induced MRC1 expression at 5 to 25 uM incubated for 24 hrs by Western blot analysis; format: functional, cell-based; summary of the method: as §2
[6] = biological target: T1, Protein deacetylase HDAC6 (Homo sapiens) (UniProt Q9UBN7); experiment: Inhibition of human recombinant HDAC6 at 10 uM using ZMAL (Z-(Ac)Lys-AMC fluorogenic substrate incubated for 90 mins by fluorescence method
T1 sequence (whole entry): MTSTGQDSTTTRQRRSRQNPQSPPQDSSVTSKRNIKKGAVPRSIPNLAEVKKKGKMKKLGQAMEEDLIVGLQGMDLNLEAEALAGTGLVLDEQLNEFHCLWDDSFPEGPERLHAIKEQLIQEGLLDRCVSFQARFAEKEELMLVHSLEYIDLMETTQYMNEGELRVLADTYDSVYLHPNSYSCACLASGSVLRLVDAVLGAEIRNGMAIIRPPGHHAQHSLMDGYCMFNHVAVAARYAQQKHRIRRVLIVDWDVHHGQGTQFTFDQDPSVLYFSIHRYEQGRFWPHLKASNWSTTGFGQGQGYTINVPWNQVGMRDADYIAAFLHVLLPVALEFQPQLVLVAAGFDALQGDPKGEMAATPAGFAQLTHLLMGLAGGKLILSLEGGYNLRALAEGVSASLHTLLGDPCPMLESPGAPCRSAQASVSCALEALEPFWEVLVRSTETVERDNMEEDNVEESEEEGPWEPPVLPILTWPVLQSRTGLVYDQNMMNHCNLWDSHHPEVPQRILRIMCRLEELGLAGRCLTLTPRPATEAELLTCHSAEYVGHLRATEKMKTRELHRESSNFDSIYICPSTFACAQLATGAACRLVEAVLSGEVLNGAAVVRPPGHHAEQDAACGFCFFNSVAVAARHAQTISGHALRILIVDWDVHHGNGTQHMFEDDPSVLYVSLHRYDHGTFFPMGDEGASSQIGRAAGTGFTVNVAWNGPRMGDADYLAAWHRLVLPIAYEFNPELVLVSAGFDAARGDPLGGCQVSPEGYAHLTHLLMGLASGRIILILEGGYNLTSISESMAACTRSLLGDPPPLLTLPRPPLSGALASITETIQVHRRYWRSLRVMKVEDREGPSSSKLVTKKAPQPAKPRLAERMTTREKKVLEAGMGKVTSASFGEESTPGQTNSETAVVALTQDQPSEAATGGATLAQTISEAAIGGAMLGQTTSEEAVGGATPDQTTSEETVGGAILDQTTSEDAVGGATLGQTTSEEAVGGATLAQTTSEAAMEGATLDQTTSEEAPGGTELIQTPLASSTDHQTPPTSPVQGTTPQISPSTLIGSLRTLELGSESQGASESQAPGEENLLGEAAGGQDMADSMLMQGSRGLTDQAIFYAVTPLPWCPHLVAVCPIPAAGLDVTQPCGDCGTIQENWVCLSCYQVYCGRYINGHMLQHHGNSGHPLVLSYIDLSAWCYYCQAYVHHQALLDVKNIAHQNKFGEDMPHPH

Histone deacetylase 1 = Histone deacetylase 1 (Homo sapiens, UniProt Q13547); experiment: Inhibition of human recombinant HDAC1 at 10 uM using ZMAL (Z-(Ac)Lys-AMC fluorogenic substrate incubated for 90 mins by fluorescence method
Sequence of Histone deacetylase 1 (Q13547 whole entry): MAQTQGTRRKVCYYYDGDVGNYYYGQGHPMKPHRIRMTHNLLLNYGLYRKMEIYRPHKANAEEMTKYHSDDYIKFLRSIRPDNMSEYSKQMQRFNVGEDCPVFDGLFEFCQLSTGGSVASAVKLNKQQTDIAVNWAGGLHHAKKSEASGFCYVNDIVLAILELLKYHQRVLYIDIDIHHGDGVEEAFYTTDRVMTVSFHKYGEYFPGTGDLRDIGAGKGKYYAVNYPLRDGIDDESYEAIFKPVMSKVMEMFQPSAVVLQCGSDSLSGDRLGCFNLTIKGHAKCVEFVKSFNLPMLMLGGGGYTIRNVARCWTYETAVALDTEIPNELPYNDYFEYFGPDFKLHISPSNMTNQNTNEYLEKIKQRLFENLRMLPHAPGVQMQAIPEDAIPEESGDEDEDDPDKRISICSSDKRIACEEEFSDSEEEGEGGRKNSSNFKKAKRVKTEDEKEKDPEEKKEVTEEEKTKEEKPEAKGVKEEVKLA

SMILES: CCCCCCCCCCCCCCCc1cccc(O)c1
- Papp at 6 h, 100 µM [1]: 3.1 ×10⁻⁶ cm/s

SMILES: CO/N=C(\C(=O)N[C@@H]1C(=O)N2C(C(=O)O)=C(COC(N)=O)CS[C@H]12)c1ccco1 [CEFUROXIME]
- Papp at 6 h, 100 µM [1]: 2.7 ×10⁻⁶ cm/s

SMILES: O=C(CCCCCCC(=O)Nc1ccccc1)NO [VORINOSTAT]
- viability at 24 h, 25 µM [2]: 70%
- Activity (Rattus norvegicus): inactive
- viability at 24 h, 50 µM [3]: 52%
- Activity (N9 [4]): Active
- Activity (N9 [5]): inactive

SMILES: COc1cccc(CCCCCCCC(=O)O)c1
- inhibition [6]: < 15%
- inhibition (Histone deacetylase 1): < 15%

Next, values leading:

- Papp at 6 h, 100 µM [1]: 5.1 ×10⁻⁶ cm/s
SMILES: CN(C)CCCN1c2ccccc2Sc2ccc(Cl)cc21 [CHLORPROMAZINE]

- Papp at 6 h, 100 µM [1]: 3.75 ×10⁻⁶ cm/s
SMILES: Nc1c2c(nc3ccccc13)CCCC2 [TACRINE]
